Laboratory results published in ChEMBL document CHEMBL3853286, “Screening and Biological Effects of Marine Pyrroloiminoquinone Alkaloids: Potential Inhibitors of the HIF-1α/p300 Interaction” (J Nat Prod, 2016).
Active and inactive are the calls of the source. The rule behind the calls is not given here.

Tests used:
[1] = Cytotoxicity against human HCT116 cells measured after 18 hrs under hypoxic condition by CCK8 assay; format: functional, cell-based; details: HCT-116, 18 h
Procedure, shortened: (§1)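 HCT 116 cells in McCoy's 5A with 10% FBS, seeded 10 000 cells/well. After 24 h, treated with compound (0.05−50 μM), tirapazamine positive control or DMSO (0.5%, v/v). Incubated 18 h or 48 h at 0.5% O2, then CCK-8 for 2 h at 37 °C with absorbance at 450 nm. Percent viability relative to DMSO controls. Quadruplicate wells, triplicate experiments.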

[2] = target: T1, Hypoxia-inducible factor 1-alpha (Homo sapiens, UniProt Q16665); assay: Inhibition of hypoxia-induced HIF1alpha transcriptional activity in human LNCAP cells at 0.1 to 10 uM measured after 18 hrs by hypoxia response element-driven dual luciferase reporter gene assay relative to hypoxia control; format: cell-based
Procedure, shortened: (§2)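 LNCaP cells seeded 15 000/well and cotransfected (Lipofectamine 3000) with 10 ng pGL4.42 HRE-luciferase and 1 ng pRL-TK. After 24 h, treated in phenol-free RPMI-1640 with 0.1% charcoal-stripped FBS containing compound (0.1, 1, 10 μM). Incubated 18 h at 1% O2. Dual-luciferase HRE:TK ratio normalized to hypoxic DMSO control. Quadruplicate wells, triplicate experiments, Wilcoxon test with Hochberg correction.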
Target sequence in this assay (Q16665 whole entry, looked up): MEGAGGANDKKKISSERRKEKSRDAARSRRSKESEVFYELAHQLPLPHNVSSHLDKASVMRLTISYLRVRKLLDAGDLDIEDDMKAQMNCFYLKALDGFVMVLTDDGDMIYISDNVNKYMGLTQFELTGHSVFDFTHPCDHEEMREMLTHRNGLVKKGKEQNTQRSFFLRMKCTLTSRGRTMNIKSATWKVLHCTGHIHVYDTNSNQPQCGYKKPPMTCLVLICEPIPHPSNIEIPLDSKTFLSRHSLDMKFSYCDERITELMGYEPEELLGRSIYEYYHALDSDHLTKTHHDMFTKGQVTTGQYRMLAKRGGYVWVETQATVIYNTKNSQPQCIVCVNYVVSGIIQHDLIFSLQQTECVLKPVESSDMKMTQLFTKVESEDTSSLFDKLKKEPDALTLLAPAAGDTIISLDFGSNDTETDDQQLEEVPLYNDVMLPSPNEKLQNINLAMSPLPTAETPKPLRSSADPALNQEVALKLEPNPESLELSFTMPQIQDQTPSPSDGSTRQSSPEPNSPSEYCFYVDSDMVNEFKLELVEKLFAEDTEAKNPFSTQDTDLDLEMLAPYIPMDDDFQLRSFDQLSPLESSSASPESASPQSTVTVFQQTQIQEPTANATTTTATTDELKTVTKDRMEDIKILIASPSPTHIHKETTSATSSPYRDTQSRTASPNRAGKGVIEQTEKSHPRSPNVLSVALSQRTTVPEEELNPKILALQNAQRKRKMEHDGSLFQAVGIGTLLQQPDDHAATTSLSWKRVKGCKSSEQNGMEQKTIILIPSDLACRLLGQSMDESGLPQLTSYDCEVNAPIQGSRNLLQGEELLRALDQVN

[3] = target: T1, Hypoxia-inducible factor 1-alpha; assay: Inhibition of hypoxia-induced HIF1alpha transcriptional activity in human LNCAP cells assessed as compound concentration causing inhibition of transcriptional activity measured after 18 hrs by hypoxia response element-driven dual luciferase reporter gene assay relative to hypoxia control; format: cell-based; procedure, shortened: as §2
Target sequence in this assay (Q16665 whole entry, looked up): as above

[4] = Cytotoxicity against human LNCAP cells measured after 18 hrs under hypoxic condition by CCK8 assay; format: functional, cell-based
Procedure, shortened: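 LNCaP cells in phenol-free RPMI-1640 with 10% FBS, seeded 15 000 cells/well. After 24 h, exposed to compound (0.1−10 μM), tirapazamine or DMSO (0.5%, v/v) for 18 h at 1% O2. CCK-8 absorbance read at 450 nm after 2 h at 37 °C and normalized to DMSO controls to give percent viability. Quadruplicate wells, triplicate experiments.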

[5] = target: T1, Hypoxia-inducible factor 1-alpha; assay: Inhibition of hypoxia-induced HIF1alpha transcriptional activity in human HCT116 cells at 0.1 to 10 uM measured after 18 hrs by hypoxia response element-driven dual luciferase reporter gene assay relative to hypoxia control; format: cell-based; details: HCT-116
Procedure, shortened: (§3)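 HCT 116 cells seeded 50 000/well and cotransfected (Lipofectamine 2000) with 100 ng pGL4.42 HRE-firefly luciferase and 10 ng pRL-TK Renilla. After 24 h, treated in 0.1% FBS medium with compound (0.01−10 μM), chetomin (0.5 μM) or tirapazamine (25 μM). Incubated 18 h at 0.5% O2 or normoxia. HRE:TK ratio normalized to hypoxic DMSO control. Wilcoxon test with Hochberg correction.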
Target sequence in this assay (Q16665 whole entry, looked up): as above

[6] = target: T1, Hypoxia-inducible factor 1-alpha; assay: Displacement of GST-tagged p300-CH1 domain (323 to 423 residues) from synthetic biotinylated HIF-1alpha C-TAD domain (786 to 826 residues) (unknown origin) measured after overnight incubation by fluorescence analysis
Procedure, shortened: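 Cell-free protein–protein displacement assay. The p300 CH1 domain is displaced from the HIF-1α C-TAD, which is immobilized on streptavidin-coated plates. IC50 values derived.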
Target sequence in this assay (Q16665 whole entry): as the sequence (Q16665 whole entry, looked up) above

[7] = target: T1, Hypoxia-inducible factor 1-alpha; assay: Inhibition of hypoxia-induced HIF1alpha transcriptional activity in human HCT116 cells assessed as compound concentration causing inhibition of transcriptional activity measured after 18 hrs by hypoxia response element-driven dual luciferase reporter gene assay relative to hypoxia control; format: cell-based; details: HCT-116; procedure, shortened: as §3
Target sequence in this assay (Q16665 whole entry, looked up): as above

[8] = Cytotoxicity against human COLO205 cells measured after 48 hrs under hypoxic condition by CCK8 assay; format: functional, cell-based; details: COLO 205, 48 h
Procedure, shortened: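 COLO 205 cells in RPMI-1640 with 10% FBS, seeded 15 000 cells/well. After 24 h, treated with fresh medium holding compound (0.001−10 μM), tirapazamine positive control or DMSO (0.5%, v/v). Incubated 48 h at 0.5% O2, then CCK-8 added for 2 h at 37 °C and absorbance read at 450 nm. Viability normalized to DMSO controls. Quadruplicate wells, triplicate experiments.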

[9] = Cytotoxicity against human HCT116 cells measured after 48 hrs under hypoxic condition by CCK8 assay; format: functional, cell-based; details: HCT-116, 48 h; procedure, shortened: as §1
[10] = target: T1, Hypoxia-inducible factor 1-alpha; assay: Inhibition of HIF1alpha in human LNCAP cells assessed as hypoxia-induced VEGF secretion at 0.5 uM measured after 18 hrs under hypoxic conditions by ELISA
Target sequence in this assay (Q16665 whole entry, looked up): as above

[11] = target: T1, Hypoxia-inducible factor 1-alpha; assay: Inhibition of HIF-1alpha in human PC3 cells assessed as decrease in ENO1 mRNA expression level; format: cell-based; details: PC-3
Target sequence in this assay (Q16665 whole entry, looked up): as above

[12] = target: T1, Hypoxia-inducible factor 1-alpha; assay: Inhibition of HIF-1alpha in human PC3 cells assessed as decrease in VEGF mRNA expression level; format: cell-based; details: PC-3
[13] = target: T1, Hypoxia-inducible factor 1-alpha; assay: Inhibition of HIF-1alpha in human PC3 cells assessed as decrease in LDHA mRNA expression level; format: cell-based; details: PC-3
[14] = target: T1, Hypoxia-inducible factor 1-alpha; assay: Inhibition of hypoxia-induced HIF1alpha transcriptional activity in human LNCAP cells at 0.25 to 0.5 uM measured after 18 hrs by hypoxia response element-driven dual luciferase reporter gene assay relative to hypoxia control; format: cell-based
[15] = target: T1, Hypoxia-inducible factor 1-alpha; assay: Inhibition of HIF-1alpha in human LNCAP cells assessed as decrease in VEGF secretion at 0.5 uM measured after 18 hrs under hypoxic conditions by ELISA; format: cell-based
Procedure, shortened: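 LNCaP cells seeded 15 000/well in 96-well plates and incubated overnight at 37 °C. Medium then replaced with medium containing 0.1% charcoal-stripped FBS plus compound at 0.25, 0.5 or 1 μM, or DMSO control. Incubated 18 h at 1% O2. Supernatant diluted 2-fold and VEGF quantified by Quantikine ELISA. Values normalised per cell using CCK-8 viability. Triplicate experiments; exact Wilcoxon test with Hochberg correction.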

[16] = target: T1, Hypoxia-inducible factor 1-alpha; assay: Inhibition of hypoxia-induced HIF1alpha transcriptional activity in human HCT116 cells at 0.25 to 0.5 uM measured after 18 hrs by hypoxia response element-driven dual luciferase reporter gene assay relative to hypoxia control; format: cell-based; details: HCT-116
Procedure, shortened: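 HCT 116 cells seeded 50 000/well and cotransfected with 100 ng pGL4.42 (4×HRE-firefly luciferase) and 10 ng pRL-TK Renilla using Lipofectamine 2000. After 24 h, cells treated in medium with 0.1% FBS, compound 0.01–10 μM. Incubated 18 h at 0.5% O2 or normoxia. HRE:TK signal divided by the mean of the DMSO hypoxic controls gives fold-induction. Quadruplicate wells, triplicate experiments.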

[17] = target: T1, Hypoxia-inducible factor 1-alpha; assay: Inhibition of HIF1alpha in human LNCAP cells assessed as hypoxia-induced VEGF secretion at 0.25 to 1 uM measured after […] under hypoxic conditions by ELISA; format: cell-based

O=C1C=C2S[C@H]3C[C@]2(C=C1Br)C1=C(N3)C(=O)c2[nH]cc3c2C1=NCC3 [(+)-DISCORHABDIN B]
IC50 [1]: 3.1 µM | inhibition outcome (active/inactive) [2]: Active | Concentration causing inhibition [3]: 1 µM | IC50 [4]: 7 µM | inhibition (qualitative active call) [5]: Active | IC50 [6]: 3.7 µM | Concentration causing inhibition [7]: 0.1 µM | IC50 [8]: 1.8 µM

O=C1C=C(S[C@H]2[C@H]3C(=O)C=C4S[C@H]5C[C@]42C2=C(N5)C(=O)c4[nH]cc5c4C2=[N+]3CC5)[C@]2(C=C1Br)CCNC1=C2C2=NCCc3c[nH]c(c32)C1=O
IC50 [9]: 26.8 µM | IC50 [1]: > 10 µM | inhibition outcome (active/inactive) [2]: Active | Concentration causing inhibition [3]: 1 µM | IC50 [4]: > 10 µM | inhibition (qualitative active call) [5]: Active | IC50 [6]: 2.4 µM | Concentration causing inhibition [7]: 0.1 µM | IC50 [8]: > 10 µM

Cn1c(C[C@H](N)C(=O)O)cnc1S[C@H]1[C@H]2C(=O)C=C3S[C@H]4C[C@]31C1=C(N4)C(=O)c3[nH]cc4c3C1=[N+]2CC4
IC50 [9]: > 50 µM | IC50 [1]: > 10 µM | inhibition outcome (active/inactive) [2]: Active | Concentration causing inhibition [3]: 0.1 µM | IC50 [4]: > 10 µM | inhibition (qualitative active call) [5]: Active | IC50 [6]: 2.2 µM | inhibition [10]: Active | Concentration causing inhibition [7]: 0.5 µM | IC50 [8]: > 10 µM

CN1C(=O)[C@]23CC4=CC=C[C@H](O)[C@H]4N2C(=O)[C@@]1(CO)SS3
inhibition [11]: Active | inhibition [12]: Active | inhibition [13]: Active

Nc1n[n+]([O-])c2ccccc2[n+]1[O-] [TIRAPAZAMINE]
IC50 [9]: 11.9 µM | IC50 [1]: 72.7 µM | IC50 [8]: 47.7 µM

O=C1C=C(SSC2=CC(=O)C(Br)=C[C@]23CCNC2=C3C3=NCCc4c[nH]c(c43)C2=O)[C@]2(C=C1Br)CCNC1=C2C2=NCCc3c[nH]c(c32)C1=O
IC50 [1]: > 10 µM | IC50 [4]: > 10 µM | inhibition (qualitative active call) [5]: Active | IC50 [6]: > 100 µM | Concentration causing inhibition [7]: 0.1 µM | IC50 [8]: > 10 µM

O=C1C(NC2Cc3cc(Br)c(O)cc3S2)=CC2=NCCc3c[nH]c1c32 (centres undefined) [MAKALUVAMINE F]
IC50 [1]: 7.2 µM | inhibition outcome (active/inactive) [2]: Active | Concentration causing inhibition [3]: 0.1 µM | IC50 [4]: > 10 µM | inhibition (qualitative active call) [5]: Active | IC50 [6]: 8.3 µM | Concentration causing inhibition [7]: 0.25 µM | IC50 [8]: > 10 µM

CN1C(=O)[C@@]2(CO)SS[C@@]1(Cc1cn([C@]34C[C@@]56SS[C@](CO)(C(=O)N5[C@H]3Nc3ccccc34)N(C)C6=O)c3ccccc13)C(=O)N2C
inhibition [14]: Active | inhibition [15]: Active | inhibition [16]: Active | IC50 [6]: 1.9 µM

O=C1C2=C(C3=NCCc4c[nH]c1c43)[C@]1(C=C(Br)[C@H](O)C(Br)=C1)CCN2
IC50 [1]: 8.6 µM | inhibition outcome (active/inactive) [2]: Active | Concentration causing inhibition [3]: 1 µM | IC50 [4]: > 10 µM | inhibition (qualitative active call) [5]: Active | IC50 [6]: 35.2 µM | Concentration causing inhibition [7]: 10 µM | IC50 [8]: 5.1 µM

O=C1C2=C3C4=[N+](CCc5c[nH]c1c54)[C@@H]1C(=O)C=C4S[C@@H](C[C@@]43[C@H]1O)N2
IC50 [9]: > 50 µM | inhibition [17]: Active | IC50 [1]: 6.2 µM | inhibition outcome (active/inactive) [2]: Active | Concentration causing inhibition [3]: 1 µM | IC50 [4]: 8.3 µM | inhibition (qualitative active call) [5]: Active | IC50 [6]: 0.73 µM | Concentration causing inhibition [7]: 0.1 µM | IC50 [8]: 7.6 µM
